Laboratory results as given in ChEMBL document CHEMBL4842317, “Discovery of novel 3-hydroxyandrosta-5,7-Diene-17-Carboxylic acid derivatives as anti-inflammatory bowel diseases (IBD) agents” (Eur J Med Chem, 2021).
Calls of active or inactive are those of the source. The rule behind the calls is not given here.

Assays:
[1] = tested on: RAW264.7; assay: Antiinflammatory activity against mouse RAW264.7 cells assessed as inhibition of LPS-induced NO production measured after 24 hrs by Griess assay; assay type: functional, cell-based; details: RAW264.7, 24 h
Outline: (§1)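 RAW 264.7 cells (1 × 10^5 cells/mL) are cultured 24 h, stimulated with LPS (100 ng/mL final), and treated with compounds from 100 μM downward for 24 h in DMEM with 10% FBS. Medium nitrite is measured by Griess reaction (sulfanilamide, naphthylethylenediamine, phosphoric acid, 10 min, room temperature, dark). Mean + SD from three independent experiments.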

[2] = tested on: RAW264.7; assay: Cytotoxicity against mouse RAW264.7 cells assessed as reduction in cell viability at 3 to 100 uM incubated for 24 hrs in presence of LPS by MTT assay; assay type: cell-based; details: raw264.7, 24 h, dose 3-100 µM
Outline: (§2)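 RAW 264.7 cells are seeded at 1.0 × 10^4 per well and incubated overnight. Compounds are added at concentrations from 100 μM downward, with or without LPS (100 ng/mL), for 24 h. MTT (0.5 mg/mL) is added for 4 h and the formazan is dissolved in DMSO for the read-out.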

[3] = tested on: RAW264.7; assay: Antiinflammatory activity against mouse RAW264.7 cells assessed as inhibition of LPS-induced NO production at 20 uM after 24 hrs by Griess assay; assay type: functional; outline: as §1
[4] = tested on: RAW264.7; assay: Cytotoxicity against mouse RAW264.7 cells assessed as reduction in cell viability at 3 to 100 uM incubated for 24 hrs by MTT assay; assay type: cell-based; details: raw264.7, 24 h, dose 3-100 µM; outline: as §2
[5] = tested on: RAW264.7; assay: Antiinflammatory activity against mouse RAW264.7 cells assessed as inhibition of LPS-induced iNOS mRNA expression at 20 uM incubated for 8 hrs in presence of LPS by qRT-PCR analysis; assay type: functional, cell-based
Outline: (§3)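 RAW 264.7 cells are grown 12 h in six-well plates, then exposed to LPS (100 ng/ml) plus compound for 8 h. Reverse transcription is followed by SYBR Green qPCR with GAPDH as internal control. Relative expression is calculated by 2^-ΔΔCT versus the untreated control. Mean + SD from three independent experiments.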

[6] = tested on: RAW264.7; assay: Antiinflammatory activity against mouse RAW264.7 cells assessed as inhibition of LPS-induced COX2 mRNA expression at 20 uM incubated for 8 hrs in presence of LPS by qRT-PCR analysis; assay type: functional, cell-based; outline: as §3
[7] = tested on: RAW264.7; assay: Antiinflammatory activity against mouse RAW264.7 cells assessed as decrease in LPS-induced IL-1beta mRNA expression at 20 uM in presence of LPS by qRT-PCR analysis; assay type: functional, cell-based; outline: as §3
[8] = tested on: RAW264.7; assay: Antiinflammatory activity against mouse RAW264.7 cells assessed as decrease in LPS-induced IL-6 mRNA expression at 20 uM in presence of LPS by qRT-PCR analysis; assay type: functional, cell-based; outline: as §3
[9] = tested on: RAW264.7; assay: Antiinflammatory activity against mouse RAW264.7 cells assessed as decrease in LPS-induced TNF-alpha mRNA expression at 20 uM in presence of LPS by qRT-PCR analysis; assay type: functional, cell-based; outline: as §3
[10] = tested on: RAW264.7; assay: Antiinflammatory activity against mouse RAW264.7 cells assessed as inhibition of LPS-induced MCP-1 mRNA expression at 20 uM in presence of LPS by qRT-PCR analysis; assay type: functional, cell-based; outline: as §3
[11] = tested on: RAW264.7; assay: Antiinflammatory activity against mouse RAW264.7 cells assessed as decrease in LPS-induced NF-kappB mRNA expression at 20 uM in presence of LPS by qRT-PCR analysis; assay type: functional, cell-based; outline: as §3
[12] = tested on: Mus musculus; assay: Antiinflammatory activity against DSS-induced colitis C57BL/6 mouse model assessed as reduction in scores of stool consistency and bleeding at 20 mg/kg, ip administered for 7 days by immunohistochemistry analysis; assay type: functional, organism-based; details: time 7.0 day
[13] = tested on: Mus musculus; assay: Antiinflammatory activity against DSS-induced colitis C57BL/6 mouse model assessed as dispersed CD86-positive cells in colon at 20 mg/kg, ip administered for 7 days by hematoxylin and eosin staining based microscopic analysis; assay type: functional, organism-based; details: time 7.0 day
Outline: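 DSS colitis (3.5% DSS, male C57BL/6 mice, n=5 per group) with 7-day intraperitoneal dosing in saline/castor oil/ethanol/DMSO vehicle. Colons are fixed in formalin, paraffin-embedded and stained with H&E (viewed at 200X). Separately, sections undergo CD86 immunohistochemistry (citrate antigen retrieval, 3% H2O2 block, 1:200 primary and HRP secondary, hematoxylin counterstain) viewed at 400X.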

Row | SMILES | IC50 [1] | Activity [2] | inhibition at 20 µM [3] | Activity [4] | Activity [5] | Activity [6] | Activity [7] | Activity [8] | Activity [9] | Activity [10] | Activity [11] | Activity [12] | Activity [13]
1 | C[C@]12CC[C@H]3[C@@H](CC=C4C[C@@H](O)CC[C@@]43C)[C@@H]1CC[C@@H]2C(=O)NCCN1CCOCC1 | > 20 µM | Non-Toxic | 36.4% | Non-Toxic |  |  |  |  |  |  |  |  | 
2 | CC(C)CCNC(=O)[C@H]1CC[C@H]2[C@@H]3CC=C4C[C@@H](O)CC[C@]4(C)[C@H]3CC[C@]12C | 11.3 µM | Non-Toxic | 59.2% | Non-Toxic |  |  |  |  |  |  |  |  | 
3 | CC[C@](C)(O)[C@H]1CC[C@H]2C3=CC=C4C[C@@H](O)CC[C@]4(C)[C@H]3CC[C@@]21C | 27 µM | Non-Toxic | 52.5% | Non-Toxic |  |  |  |  |  |  |  |  | 
4 | CCCCOC(=O)[C@H]1CC[C@H]2C3=CC=C4C[C@@H](O)CC[C@]4(C)[C@H]3CC[C@]12C | > 20 µM | Non-Toxic | 37.8% | Non-Toxic |  |  |  |  |  |  |  |  | 
5 | CCCNC(=O)[C@H]1CC[C@H]2[C@@H]3CC=C4C[C@@H](O)CC[C@]4(C)[C@H]3CC[C@]12C | 15.6 µM | Non-Toxic | 72.8% | Non-Toxic | inactive | Active | inactive | inactive | inactive | Active | Active |  | 
6 | C[C@]12CC[C@H]3[C@@H](CC=C4C[C@@H](O)CC[C@@]43C)[C@@H]1CC[C@@H]2C(=O)Nc1n[nH]cc1C#N | > 20 µM | Non-Toxic | 24.9% | Non-Toxic |  |  |  |  |  |  |  |  | 
7 | C[C@]12CC[C@H]3[C@@H](CC=C4C[C@@H](O)CC[C@@]43C)[C@@H]1CC[C@@H]2C(=O)NC1CCCCC1 | > 20 µM | Non-Toxic | 47.8% | Non-Toxic |  |  |  |  |  |  |  |  | 
8 | C[C@]12CC[C@H]3[C@@H](CC=C4C[C@@H](O)CC[C@@]43C)[C@@H]1CC[C@@H]2C(=O)NCCCn1ccnc1 | > 20 µM | Non-Toxic | 50.4% | Non-Toxic |  |  |  |  |  |  |  |  | 
9 | C[C@]12CC[C@H]3[C@@H](CC=C4C[C@@H](O)CC[C@@]43C)[C@@H]1CC[C@@H]2C(=O)NCCc1cccs1 | 21.2 µM | Non-Toxic | 55.6% | Non-Toxic |  |  |  |  |  |  |  |  | 
10 | COC(=O)[C@H]1CC[C@H]2C3=CC=C4C[C@@H](O)CC[C@]4(C)[C@H]3CC[C@]12C | > 20 µM | Non-Toxic | 21.8% | Non-Toxic |  |  |  |  |  |  |  |  | 
11 | C[C@]12CC[C@H]3[C@@H](CC=C4C[C@@H](O)CC[C@@]43C)[C@@H]1CC[C@@H]2C(=O)N1CCCCC1 | > 20 µM | Non-Toxic | 37.4% | Non-Toxic |  |  |  |  |  |  |  |  | 
12 | CCN(CC)C(=O)[C@H]1CC[C@H]2[C@@H]3CC=C4C[C@@H](O)CC[C@]4(C)[C@H]3CC[C@]12C | > 20 µM | Non-Toxic | 25.5% | Non-Toxic |  |  |  |  |  |  |  |  | 
13 | CCCOC(=O)[C@H]1CC[C@H]2C3=CC=C4C[C@@H](O)CC[C@]4(C)[C@H]3CC[C@]12C | 9.02 µM | Non-Toxic | 89.4% | Non-Toxic | Active | Active | Active | Active | Active | Active | Active |  | 
14 | C[C@]12CC[C@H]3[C@@H](CC=C4C[C@@H](O)CC[C@@]43C)[C@@H]1CC[C@@H]2C(=O)NCCO | > 20 µM | Non-Toxic | 41.1% | Non-Toxic |  |  |  |  |  |  |  |  | 
15 | C[C@]12CC[C@H]3[C@@H](CC=C4C[C@@H](O)CC[C@@]43C)[C@@H]1CC[C@@H]2C(=O)NC1CC1 | > 20 µM | Non-Toxic | 40.5% | Non-Toxic |  |  |  |  |  |  |  |  | 

The next lines start with results.

Row | IC50 [1] | SMILES | Activity [2] | inhibition at 20 µM [3] | Activity [4] | Activity [5] | Activity [6] | Activity [7] | Activity [8] | Activity [9] | Activity [10] | Activity [11] | Activity [12] | Activity [13]
16 | > 20 µM | CC(=O)NCCNC(=O)[C@H]1CC[C@H]2[C@@H]3CC=C4C[C@@H](O)CC[C@]4(C)[C@H]3CC[C@]12C | Non-Toxic | 16.1% | Non-Toxic |  |  |  |  |  |  |  |  | 
17 | > 20 µM | CCOC(=O)[C@H]1CC[C@H]2C3=CC=C4C[C@@H](O)CC[C@]4(C)[C@H]3CC[C@]12C | Non-Toxic | 11.3% | Non-Toxic |  |  |  |  |  |  |  |  | 
18 | 31.3 µM | C[C@]12CC[C@H]3[C@@H](CC=C4C[C@@H](O)CC[C@@]43C)[C@@H]1CC[C@@H]2C(=O)NCCN1CCCC1 | Non-Toxic | 50.4% | Non-Toxic |  |  |  |  |  |  |  |  | 
19 | > 20 µM | CC(C)(O)CNC(=O)[C@H]1CC[C@H]2[C@@H]3CC=C4C[C@@H](O)CC[C@]4(C)[C@H]3CC[C@]12C | Non-Toxic | 38.8% | Non-Toxic |  |  |  |  |  |  |  |  | 
20 | 14.8 µM | C[C@@H]1C[C@H]2[C@@H]3CCC4=CC(=O)C=C[C@]4(C)[C@@]3(F)[C@@H](O)C[C@]2(C)[C@@]1(O)C(=O)CO [DEXAMETHASONE] |  | 93.6% |  |  |  |  |  | Active |  |  | Active | Active
21 | > 20 µM | CC(C)NC(=O)[C@H]1CC[C@H]2[C@@H]3CC=C4C[C@@H](O)CC[C@]4(C)[C@H]3CC[C@]12C | Non-Toxic | 7.84% | Non-Toxic |  |  |  |  |  |  |  |  | 
22 | > 20 µM | C[C@]12CC[C@H]3[C@@H](CC=C4C[C@@H](O)CC[C@@]43C)[C@@H]1CC[C@@H]2C(=O)NCCc1ccccc1 | Non-Toxic | 45.4% | Non-Toxic |  |  |  |  |  |  |  |  | 
23 | > 20 µM | CCCCNC(=O)[C@H]1CC[C@H]2[C@@H]3CC=C4C[C@@H](O)CC[C@]4(C)[C@H]3CC[C@]12C | Non-Toxic | 44.4% | Non-Toxic |  |  |  |  |  |  |  |  | 
24 | > 20 µM | CCC[C@](C)(O)[C@H]1CC[C@H]2C3=CC=C4C[C@@H](O)CC[C@]4(C)[C@H]3CC[C@@]21C | Non-Toxic | 55.3% | Non-Toxic |  |  |  |  |  |  |  |  | 
25 | > 20 µM | Cc1ccn(C(=O)[C@H]2CC[C@H]3[C@@H]4CC=C5C[C@@H](O)CC[C@]5(C)[C@H]4CC[C@]23C)n1 | Non-Toxic | 35.8% | Non-Toxic |  |  |  |  |  |  |  |  | 
26 | > 20 µM | CCCC[C@](C)(O)[C@H]1CC[C@H]2C3=CC=C4C[C@@H](O)CC[C@]4(C)[C@H]3CC[C@@]21C | Non-Toxic | 28.8% | Non-Toxic |  |  |  |  |  |  |  |  | 
